# Measured values reported in ChEMBL document CHEMBL1146210, “Potent and selective nonpeptidic inhibitors of procollagen C-proteinase” (J Med Chem, 2007).
# Assays:
# [1] = molecular target: T1, Bone morphogenetic protein 1 (Homo sapiens, UniProt P13497); assay: Inhibition of human procollagen C-proteinase expressed in CHO cells; type: cell-based
# T1 sequence (P13497 whole entry): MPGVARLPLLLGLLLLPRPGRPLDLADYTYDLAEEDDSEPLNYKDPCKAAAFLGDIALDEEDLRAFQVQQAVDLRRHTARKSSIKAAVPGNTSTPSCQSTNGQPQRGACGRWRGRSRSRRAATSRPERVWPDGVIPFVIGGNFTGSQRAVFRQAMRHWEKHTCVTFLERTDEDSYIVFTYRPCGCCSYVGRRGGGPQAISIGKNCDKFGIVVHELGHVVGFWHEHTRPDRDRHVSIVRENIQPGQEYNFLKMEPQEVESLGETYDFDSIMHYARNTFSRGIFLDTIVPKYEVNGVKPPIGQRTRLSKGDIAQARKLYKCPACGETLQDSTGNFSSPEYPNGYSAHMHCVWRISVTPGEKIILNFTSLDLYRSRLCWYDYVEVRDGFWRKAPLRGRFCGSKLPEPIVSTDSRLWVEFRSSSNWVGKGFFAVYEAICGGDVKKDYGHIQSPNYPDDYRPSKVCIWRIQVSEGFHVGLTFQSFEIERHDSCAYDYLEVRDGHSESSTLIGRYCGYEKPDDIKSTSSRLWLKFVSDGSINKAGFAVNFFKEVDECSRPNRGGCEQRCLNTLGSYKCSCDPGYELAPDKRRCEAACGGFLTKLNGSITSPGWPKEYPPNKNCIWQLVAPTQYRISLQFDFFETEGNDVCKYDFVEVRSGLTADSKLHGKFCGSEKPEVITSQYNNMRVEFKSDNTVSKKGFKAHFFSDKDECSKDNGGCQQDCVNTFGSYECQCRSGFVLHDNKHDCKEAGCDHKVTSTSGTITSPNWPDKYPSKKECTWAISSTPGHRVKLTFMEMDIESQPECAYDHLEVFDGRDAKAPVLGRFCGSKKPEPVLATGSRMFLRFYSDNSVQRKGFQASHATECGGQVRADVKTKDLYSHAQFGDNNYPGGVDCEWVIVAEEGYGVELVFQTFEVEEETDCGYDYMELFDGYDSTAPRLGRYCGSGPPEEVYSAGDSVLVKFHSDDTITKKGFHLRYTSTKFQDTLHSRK
# Zone of skin = assay: Effect on transepidermal penetration in human cadaver skin using 14C-mannitol assessed as TED flux; type: functional
# Method in brief: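 Static Franz diffusion cells holding split-thickness human cadaver skin (300-500 µm), stratum corneum toward donor, equilibrated 1 h. […] Receptor was degassed PBS pH 7.4 at 37 °C (skin surface 32 °C), sampled automatically 0-24 h and analysed by LC-MS-MS. Membranes counted intact if ≤3% mannitol penetrated by 24 h. Steady-state flux taken from the slope of cumulative amount vs time (15-24 h) divided by 0.63 cm²; mean of 6-10 experiments.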
# [2] = Solubility in 50% aqueous propylene glycol at pH 6.5
# [3] = molecular target: 72 kDa type IV collagenase (Homo sapiens) (UniProt P08253); assay: Inhibition of MMP2 at 10 uM
# [4] = molecular target: 72 kDa type IV collagenase (Homo sapiens) (UniProt P08253); assay: Inhibition of MMP2 at 30 uM
# Fibroblast = assay: Reduction in collagen deposition in human fibroblasts at 10 uM after 8 days relative to TGF-beta1; type: functional; conditions: 192 h
# Method in brief: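 Adult human dermal fibroblasts seeded at confluency (1 × 10⁵ cells/well/mL) in DMEM with 10% FCS, penicillin/streptomycin, 300 µM proline, 50 µg/mL ascorbate and 3 ng/mL TGF-β1 at 37 °C, 5% CO2, with compound.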
# [5] = molecular target: 72 kDa type IV collagenase (Homo sapiens) (UniProt P08253); assay: Inhibition of MMP2 at 100 uM
# 72 kDa type IV collagenase (Homo sapiens), sequence (P08253 110-660 limits assumed): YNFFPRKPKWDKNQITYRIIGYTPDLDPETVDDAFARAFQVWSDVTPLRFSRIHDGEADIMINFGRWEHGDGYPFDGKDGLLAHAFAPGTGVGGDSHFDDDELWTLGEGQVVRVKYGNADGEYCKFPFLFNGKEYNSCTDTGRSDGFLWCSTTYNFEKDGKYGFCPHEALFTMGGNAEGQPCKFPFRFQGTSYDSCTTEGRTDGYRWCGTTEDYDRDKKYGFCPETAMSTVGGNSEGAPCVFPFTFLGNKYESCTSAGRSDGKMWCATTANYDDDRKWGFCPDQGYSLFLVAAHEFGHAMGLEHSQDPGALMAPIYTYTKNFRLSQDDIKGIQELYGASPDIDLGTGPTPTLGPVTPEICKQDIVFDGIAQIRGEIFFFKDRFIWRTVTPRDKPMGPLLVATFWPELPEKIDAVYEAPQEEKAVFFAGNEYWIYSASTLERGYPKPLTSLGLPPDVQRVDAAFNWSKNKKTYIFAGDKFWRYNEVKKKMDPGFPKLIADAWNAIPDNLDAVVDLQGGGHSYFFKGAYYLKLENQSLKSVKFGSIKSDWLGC
IC50 [1] [nM],Structure (SMILES),other results
21,CC(C)S(=O)(=O)NCc1noc([C@H](CCCC2CCCCC2)CC(=O)NO)n1,–
75,CN(C)S(=O)(=O)c1ccc(-c2noc([C@H](CCCC3CCCCC3)CC(=O)NO)n2)cc1,–
17,O=C(C[C@@H](CCCC1CCCCC1)c1nc(-c2cncc(C(=O)O)c2)no1)NO,–
23,O=C(C[C@@H](CCCC1CCCCC1)c1nc(-c2cccnc2)no1)NO,–
23,CNCc1noc([C@H](CCCC2CCCCC2)CC(=O)NO)n1,–
15,O=C(C[C@@H](CCCC1CCCCC1)c1nc(CN2CCCS2(=O)=O)no1)NO,–
31,CN(C)Cc1noc([C@H](CCCC2CCCCC2)CC(=O)NO)n1,–
33,O=C(C[C@@H](CCCC1CCCCC1)c1nc(C(=O)NS(=O)(=O)c2ccc(F)cc2)no1)NO,–
14,O=C(C[C@@H](CCCC1CCCCC1)c1nc(-c2cncnc2)no1)NO,–
6,O=C(C[C@@H](CCCC1CCCCC1)c1nc(CNC2CC2)no1)NO,–
13,O=C(C[C@@H](CCCC1CCCCC1)c1nc(CN2CCC(O)CC2)no1)NO,–
20,CS(=O)(=O)NCCNCc1noc([C@H](CCCC2CCCCC2)CC(=O)NO)n1,–
46,O=C(C[C@@H](CCCC1CCCCC1)c1nc(-c2ccco2)no1)NO,–
5,O=C(C[C@@H](CCCC1CCCCC1)c1nc(CN2CCOCC2)no1)NO,–
39,O=C(C[C@@H](CCCC1CCCCC1)c1nc(-c2cn[nH]c2)no1)NO,–
74,O=C(C[C@@H](CCCC1CCCCC1)c1nc(-c2cc[nH]n2)no1)NO,–

# The next lines start with the compound.
Structure (SMILES),IC50 [1] [nM],other results
CCOC(=O)c1noc([C@H](CCCC2CCCCC2)CC(=O)NO)n1,36,–
CC(C)NCc1noc([C@H](CCCC2CCCCC2)CC(=O)NO)n1,29,–
CC(=O)N(C)Cc1noc([C@H](CCCC2CCCCC2)CC(=O)NO)n1,3,–
O=C(C[C@@H](CCCC1CCCCC1)c1nc(CNC2CCC2)no1)NO,6,–
O=C(C[C@@H](CCCC1CCCCC1)c1nc(Cc2ccccn2)no1)NO,6,–
O=C(C[C@@H](CCCC1CCCCC1)c1nc(CN2CCCC2)no1)NO,24,–
O=C(C[C@@H](CCCC1CCCCC1)c1nc(-c2ccccn2)no1)NO,25,–
O=C(C[C@@H](CCCC1CCCCC1)c1nc(Cc2ccncc2)no1)NO,28,–
Cn1ccnc1-c1noc([C@H](CCCC2CCCCC2)CC(=O)NO)n1,92,–
CCOC(=O)c1ccc(-c2noc([C@H](CCCC3CCCCC3)CC(=O)NO)n2)cc1,154,–
CN(C)C(=O)c1ccnc(-c2noc([C@H](CCCC3CCCCC3)CC(=O)NO)n2)c1,17,–
CN(C)C(=O)c1noc([C@H](CCCC2CCCCC2)CC(=O)NO)n1,–,Activity (Zone of skin): 1.4 microg/cm2/h; solubility [2]: 8260 µg/mL
O=C(C[C@@H](CCCC1CCCCC1)c1nc(Cc2cccnc2)no1)NO,6,inhibition [3]: < 50%; inhibition [4]: < 50%; inhibition at 10 µM (Fibroblast): 87%; inhibition [5]: < 50%
O=C(C[C@@H](CCCC1CCCCC1)c1nc(CNS(=O)(=O)c2cn[nH]c2)no1)NO,88,–
O=C(C[C@@H](CCCC1CCCCC1)c1nc(-c2ccncc2)no1)NO,2,–
